{"source": "paper PMC7114156", "about": "(Antiviral Research, 2009)", "key": {"episomal HPV-16 DNA": {"test_system": "episomal HPV-16 DNA", "assay": "Hybrid capture assay for HPV16 DNA in W12-20850 cells", "format": "cell-based", "procedure,_shortened": "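W12-20850 cells seeded at 7.5 × 10^3/well onto compound (100 to 0.001 μM), 4 days at 37 °C, 5% CO2. MTS growth read, then same cells lysed in 0.2N NaOH/1% Igepal. Episomal HPV-16 DNA measured by hybrid capture: 90 °C 6.5 min, 42 °C overnight, anti-digoxigenin HRP, chemiluminescence. HPV DNA/MTS ratio expressed as % of untreated control. Fit to modified Hill equation.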"}, "W12 20861": {"test_system": "W12 20861", "assay": "Growth of W12 20861", "format": "cell-based, human", "conditions": "72 h", "procedure,_shortened": "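Cell lines carrying integrated viral genomes were plated in 96-well plates in medium with test compound. Growth was read by ATP luminescence (CellTiter-Glo) for HEK293 and WI38 VA13, and by MTS reduction (A490 after 2 h at 37 °C) for Namalwa, W12 20861, SiHa, Caski and HeLa. K and Imax came from a fit to a modified Hill equation.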"}, "[1]": {"test_system": "activated primary B cells", "assay": "Growth of activated primary B cells, CTG", "format": "cell-based, human", "conditions": "read-out: CC50, host primary cell growth, 72 h"}, "CIN612 cells": {"test_system": "CIN612 cells", "assay": "Growth of CIN612 cells, MTS", "format": "cell-based, human"}, "[2]": {"conditions": "Homo sapiens, read-out: K, Growth, MTS"}}}
{"smiles": "O=C(N[C@@H]1CCCc2c1[nH]c1ccc(Cl)cc21)c1ccccn1", "note": "[GSK983, N-[(1R)-6-Chloro-2,3,4,9-tetrahydro-1H-carbazol-1-yl]-2-pyridinecarboxamide]", "values": [{"measurement": "Imax, Ratio, HPV DNA/MTS", "setting": "episomal HPV-16 DNA; W12-20850", "result": "90 ± 2", "unit": "%"}, {"measurement": "K, Ratio, HPV DNA/MTS", "setting": "episomal HPV-16 DNA; W12-20850", "result": "4.9 ± 0.5", "unit": "nM"}, {"measurement": "EC50", "setting": "episomal HPV-16 DNA; read-out: K, DNA, hybrid capture, W12-20850, HPV type 16, 4 days", "result": "4.5 ± 0.3", "unit": "nM"}, {"measurement": "EC50", "setting": "W12 20861; [2]", "result": "25 ± 9", "unit": "nM"}, {"measurement": "Imax, Growth, MTS", "setting": "W12 20861; W12 20861, HPV16 integrated", "result": "35 ± 2.8", "unit": "%"}, {"measurement": "CC50", "setting": "[1]", "result": "> 10000", "unit": "nM"}, {"measurement": "Imax, Growth, MTS", "setting": "CIN612 cells; CIN612", "result": "70 ± 1", "unit": "%"}, {"measurement": "EC50", "setting": "CIN612 cells; [2]", "result": "2.8 ± 0.1", "unit": "nM"}]}
